Assay results reported in ChEMBL document CHEMBL5653623 (J Pharmacol Exp Ther, 2015).
Active and inactive are the calls of the source. The calls are words filed in the database; no cut-off is given here.

What was measured:
Mus musculus [1] = assay: Effect on behavioral changes in 14 weeks old MitoPark mouse striatum assessed as dopamine level at 30 mg/kg/day by HPLC analysis; format: functional
How it was run: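 Striatum from MitoPark mice on diet targeting 30 mg/kg/day or vehicle diet (wild-type littermate controls) was homogenized by sonication in 0.1 M acid at 0.1 g/mL. Samples were held 60 min at 4 °C and centrifuged. Dopamine, DOPAC and HVA were measured by HPLC with electrochemical detection against a 3,4-DHBA internal standard and standard curves. Mean ± SEM.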

[2] = biological target: Leucine-rich repeat serine/threonine-protein kinase 2 (Mus musculus) (UniProt Q5S006); assay: In vivo inhibition of LRRK2 in C57Bl/6 mouse brain assessed as decrease in pSer935 LRRK2 at 10 to 100 mg/kg, po measured after 1 hr by Western blotting analysis relative to control; format: functional, organism-based; conditions: dose 10-100 mg/kg
How it was run: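 Male C57Bl/6 mice, 20-25 g. Single oral dose of 1-100 mg/kg suspended in 30% Captisol (10 mL/kg), or vehicle, given 1 h before CO2 euthanasia. Cortex frozen on dry ice and pSer935 LRRK2 read by Western blot. n = 5 per group.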

[3] = Tmax in C57Bl/6 mouse at 10 mg/kg, po measured after 480 mins by LC-MS/MS analysis; format: ADME, organism-based; conditions: in vivo
How it was run: (§1)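 Male C57Bl/6 mice (20-25 g) given a single IV dose (2 mg/kg) or oral dose (10 mg/kg). Blood was sampled at 5, 15, 30, 60, 120, 240, 360 and 480 min and plasma prepared by centrifugation. Plasma drug levels were measured by LC/MS/MS. Values are mean (CV%), N=3.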

[4] = biological target: Leucine-rich repeat serine/threonine-protein kinase 2 (Mus musculus) (UniProt Q5S006); assay: In vivo inhibition of LRRK2 in C57Bl/6 mouse kidney assessed as total LRRK2 protein level at 10 to 120 mg/kg administered for 11 days and measured after 8 hrs by Western blotting analysis; format: functional, organism-based; conditions: dose 10-120 mg/kg, time 11.0 day
How it was run: (§2)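 Same 11-day in-diet design in male C57Bl/6 mice: 3-120 mg/kg/day or untreated diet, killed 4, 8 or 24 h after dark-cycle onset, n = 5 per group. Kidneys dissected for Western blot of pSer935 and total LRRK2, with total LRRK2 detected by MJFF-2 antibody.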

[5] = biological target: Leucine-rich repeat serine/threonine-protein kinase 2 (Mus musculus) (UniProt Q5S006); assay: In vivo inhibition of LRRK2 in C57Bl/6 mouse kidney assessed as total LRRK2 protein level at 30 to 120 mg/kg administered for 11 days and measured after 24 hrs by Western blotting analysis; format: functional, organism-based; conditions: dose 30-120 mg/kg, time 11.0 day; how it was run: as §2
Mus musculus [6] = assay: Effect on histological changes in 20 weeks old MitoPark mouse kidney assessed as kidney darkening at 30 mg/kg/day administered for 15 weeks by hematoxylin and eosin staining based microscopic analysis; format: functional, organism-based
How it was run: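 MitoPark mice were fed diet targeting 30 mg/kg/day or vehicle for 15 weeks and euthanized at 20 weeks of age (n=5/group). Kidney and lung were fixed in 10% neutral buffered formalin, paraffin-embedded, sectioned at 5 µm, H&E-stained and examined microscopically.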

[7] = biological target: Leucine-rich repeat serine/threonine-protein kinase 2 (Mus musculus) (UniProt Q5S006); assay: In vivo inhibition of LRRK2 in C57Bl/6 mouse brain assessed as reduction in pSer935 LRRK2 administered for 11 days and measured after 4 hrs by Western blotting analysis; format: functional, organism-based; conditions: dose 3-120 mg/kg, time 11.0 day
How it was run: (§3)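 Male C57Bl/6 mice, singly housed on a reversed light cycle. Fed drug diet targeted to 3, 10, 30, 60 or 120 mg/kg/day (assuming 3 g/day intake), or untreated diet, for 11 days. Killed 4, 8 or 24 h after dark-cycle onset, n = 5 per group. Cortex immunoblotted for pSer935/total LRRK2 and total LRRK2/GAPDH. Total LRRK2 detected with MJFF2 antibody.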

[8] = Unbound brain concentration in C57Bl/6 mouse at 100 mg/kg, po administered for 1 hr; format: ADME, organism-based; conditions: in vivo
[9] = Inhibition of adenosine transporter (unknown origin); design: species or system Homo sapiens
How it was run: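 Radioligand binding selectivity screen was run at 10 μM, mean of three determinations. Where inhibition exceeded 50%, full concentration-displacement curves were run in triplicate and IC50 was obtained by nonlinear least-squares regression.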

[10] = Unbound plasma concentration in C57Bl/6 mouse administered for 11 days; format: ADME, cell-free; conditions: 264 h, dose 3-100 mg/kg, time 11 day
How it was run: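 Male C57Bl/6 mice, singly housed on a reversed 12 h light cycle, were fed diet formulated to give 3, 10, 30, 60 or 120 mg/kg/day (assumes 3 g/day intake) or untreated diet for 11 days. Body weight and food intake were monitored. Spontaneous locomotion and rearing were recorded over 60 min. On day 11, mice were euthanized 4, 8 or 24 h after dark onset and plasma and brain drug levels measured; n = 5 per group.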

[11] = Cmax in C57Bl/6 mouse at 2 mg/kg, iv measured after 480 mins by LC-MS/MS analysis; format: ADME, organism-based; conditions: in vivo; how it was run: as §1
[12] = biological target: Leucine-rich repeat serine/threonine-protein kinase 2 (Mus musculus) (UniProt Q5S006); assay: In vivo inhibition of LRRK2 in C57Bl/6 mouse brain assessed as reduction in pSer935 LRRK2 at 10 to 120 mg/kg administered for 11 days and measured for 8 to 24 hrs by Western blotting analysis; format: functional, organism-based; conditions: dose 10-120 mg/kg, time 11.0 day; how it was run: as §3
[13] = MRT in C57Bl/6 mouse at 10 mg/kg, po measured after 480 mins by LC-MS/MS analysis; format: ADME, organism-based; conditions: in vivo; how it was run: as §1
Mus musculus [14] = assay: Effect on food intake in MitoPark mouse at 30 mg/kg administered for 15 weeks; format: functional, organism-based
How it was run: (§4)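 MitoPark mice, 5 weeks old, were allocated by baseline 60-min LMA to untreated diet or diet targeting 30 mg/kg/day (reformulated every 3 weeks). Wild-type littermates received vehicle diet. Body weight and food intake were recorded weekly. 60-min LMA (distance, rearing) was run at 8, 11, 14 and 17 weeks of age.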

Mus musculus [15] = assay: Effect on behavioral phenotype in 8 weeks old MitoPark mouse assessed as rearing behavior at 30 mg/kg/day administered for 3 weeks and measured after 60 mins; format: functional, organism-based; how it was run: as §4
[16] = MRT in C57Bl/6 mouse at 2 mg/kg, iv measured after 480 mins by LC-MS/MS analysis; format: ADME, organism-based; conditions: in vivo; how it was run: as §1
[17] = biological target: Leucine-rich repeat serine/threonine-protein kinase 2 (Mus musculus) (UniProt Q5S006); assay: In vivo inhibition of LRRK2 in 20 weeks old MitoPark mouse kidney assessed as reduction in pSer935 LRRK2 level at 30 mg/kg/day administered for 15 weeks by Western blotting analysis; format: functional, organism-based
How it was run: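 MitoPark mice on drug-containing diet targeted to 30 mg/kg/day from 5 weeks of age, with the diet reformulated every 3 weeks to hold the target. Untreated-diet MitoPark and wild-type littermate controls. Killed by CO2 at 20 weeks of age. Lung and kidney taken from 5 mice per group for pSer935 and total LRRK2 immunoblots.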

[18] = Oral biavailability in C57Bl/6 mouse at 10 mg/kg measured after 480 mins by LC-MS/MS analysis; format: ADME, organism-based; conditions: in vivo; how it was run: as §1
Mus musculus [19] = assay: Effect on behavioral phenotype in MitoPark mouse at baseline assessed as higher rearing behavior at 30 mg/kg/day administered for 3 weeks and measured after 60 mins; format: functional, organism-based; how it was run: as §4

Leucine-rich repeat serine/threonine-protein kinase 2 (Mus musculus), sequence (Q5S006 whole entry): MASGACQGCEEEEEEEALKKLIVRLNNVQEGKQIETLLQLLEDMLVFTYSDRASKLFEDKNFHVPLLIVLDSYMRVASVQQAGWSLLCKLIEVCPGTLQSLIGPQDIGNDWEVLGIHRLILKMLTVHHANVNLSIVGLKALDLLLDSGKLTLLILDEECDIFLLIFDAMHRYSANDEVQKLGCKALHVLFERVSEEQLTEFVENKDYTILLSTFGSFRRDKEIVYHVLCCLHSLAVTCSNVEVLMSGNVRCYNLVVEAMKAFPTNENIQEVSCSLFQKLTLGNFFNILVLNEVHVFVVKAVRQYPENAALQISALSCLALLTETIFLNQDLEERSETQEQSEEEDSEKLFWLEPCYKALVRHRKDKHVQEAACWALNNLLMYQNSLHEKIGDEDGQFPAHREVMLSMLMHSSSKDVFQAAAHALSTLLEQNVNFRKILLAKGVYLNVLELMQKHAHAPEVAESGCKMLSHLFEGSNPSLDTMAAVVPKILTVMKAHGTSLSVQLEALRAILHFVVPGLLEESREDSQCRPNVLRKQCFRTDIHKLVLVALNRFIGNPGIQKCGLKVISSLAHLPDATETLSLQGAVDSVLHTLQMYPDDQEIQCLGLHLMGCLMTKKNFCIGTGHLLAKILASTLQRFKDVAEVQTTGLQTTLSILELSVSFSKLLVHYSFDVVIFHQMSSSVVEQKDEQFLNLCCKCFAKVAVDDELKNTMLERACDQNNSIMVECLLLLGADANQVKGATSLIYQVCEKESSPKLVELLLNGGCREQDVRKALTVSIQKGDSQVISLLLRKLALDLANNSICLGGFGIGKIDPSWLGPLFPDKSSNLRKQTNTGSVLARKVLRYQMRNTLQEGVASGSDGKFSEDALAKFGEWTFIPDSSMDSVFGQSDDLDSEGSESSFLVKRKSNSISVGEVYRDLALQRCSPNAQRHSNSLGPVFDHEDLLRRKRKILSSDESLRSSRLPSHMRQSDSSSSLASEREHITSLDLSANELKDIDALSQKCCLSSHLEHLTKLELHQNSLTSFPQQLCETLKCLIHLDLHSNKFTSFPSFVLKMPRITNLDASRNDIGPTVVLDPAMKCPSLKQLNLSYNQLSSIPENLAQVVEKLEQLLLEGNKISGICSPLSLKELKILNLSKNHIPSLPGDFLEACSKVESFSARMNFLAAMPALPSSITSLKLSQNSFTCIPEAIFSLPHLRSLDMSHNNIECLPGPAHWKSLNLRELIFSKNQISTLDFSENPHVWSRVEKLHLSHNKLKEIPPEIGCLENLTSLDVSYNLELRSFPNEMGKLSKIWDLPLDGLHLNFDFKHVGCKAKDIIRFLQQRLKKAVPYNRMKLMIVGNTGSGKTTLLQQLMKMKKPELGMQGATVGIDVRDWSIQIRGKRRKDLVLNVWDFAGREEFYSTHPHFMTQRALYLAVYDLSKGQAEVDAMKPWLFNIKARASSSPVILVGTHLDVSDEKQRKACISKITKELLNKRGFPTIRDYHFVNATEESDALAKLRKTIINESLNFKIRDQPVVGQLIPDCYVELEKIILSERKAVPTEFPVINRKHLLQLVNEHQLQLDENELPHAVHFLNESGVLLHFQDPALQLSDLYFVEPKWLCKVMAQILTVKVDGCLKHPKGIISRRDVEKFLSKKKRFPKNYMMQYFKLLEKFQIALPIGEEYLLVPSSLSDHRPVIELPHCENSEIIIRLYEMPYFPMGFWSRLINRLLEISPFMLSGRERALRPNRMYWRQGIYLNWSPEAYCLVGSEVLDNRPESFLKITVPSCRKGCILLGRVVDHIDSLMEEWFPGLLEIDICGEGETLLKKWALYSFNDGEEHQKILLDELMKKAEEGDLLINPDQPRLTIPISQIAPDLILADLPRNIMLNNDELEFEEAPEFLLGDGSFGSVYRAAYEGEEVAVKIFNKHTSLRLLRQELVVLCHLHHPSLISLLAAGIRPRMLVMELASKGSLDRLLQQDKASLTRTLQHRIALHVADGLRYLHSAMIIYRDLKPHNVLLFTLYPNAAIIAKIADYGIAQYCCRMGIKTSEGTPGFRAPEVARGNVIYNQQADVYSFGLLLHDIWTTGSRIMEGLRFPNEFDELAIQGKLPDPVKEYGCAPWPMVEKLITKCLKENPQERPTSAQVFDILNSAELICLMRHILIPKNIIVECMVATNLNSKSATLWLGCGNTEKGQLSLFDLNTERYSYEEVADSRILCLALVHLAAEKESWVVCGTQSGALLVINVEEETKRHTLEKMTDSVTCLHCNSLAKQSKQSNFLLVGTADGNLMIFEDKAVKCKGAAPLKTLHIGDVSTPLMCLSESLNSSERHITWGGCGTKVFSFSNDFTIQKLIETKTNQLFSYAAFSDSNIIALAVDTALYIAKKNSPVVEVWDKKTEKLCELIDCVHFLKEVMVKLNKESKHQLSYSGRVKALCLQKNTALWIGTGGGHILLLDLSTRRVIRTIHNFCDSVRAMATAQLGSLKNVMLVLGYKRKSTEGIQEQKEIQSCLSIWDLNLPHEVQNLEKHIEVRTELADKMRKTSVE

Question: What does the source list for `C[C@@H]1CN(c2cc(-c3n[nH]c4ccc(OC5(C)CC5)cc34)ncn2)C[C@H](C)O1` [MLi-2]?
Answer: Activity (Mus musculus [1]): 1105 ng/g; inhibition [2]: > 90%; Tmax [3]: 0.75 h; inhibition [4]: Active; inhibition [5]: Active; Activity (Mus musculus [6]): inactive; inhibition [7]: Dose-Dependent Effect; Drug uptake(free) [8]: 272.9 nM; IC50 [9]: 9.7 µM; Drug uptake(free) [10]: Dose-Dependent Effect; Cmax [11]: 716 nM; inhibition [12]: Active; MRT [13]: 11 h; Activity (Mus musculus [14]): inactive; Activity (Mus musculus [15]): Active; MRT [16]: 2.7 h; inhibition [17]: Active; bioavailability [18]: 45%; Activity (Mus musculus [19]): Active
